Experimental findings from the RNAGym collection of RNA variant scans (doi:10.1038/s41586-018-0170-7) are described below.

B1: tRNA (parent)
chain: GUUCCGUUGGCGUAAUGGUAACGCGUCUCCCUCCUAAGGAGAAGACUGCGGGUUCGAGUCCCGUACGGAACG

The series covers variants of B1. The series can be described thus: yeast fitness, log relative to wild type (ln ratio); higher = fitter; tRNA-Arg(CCU), competitive growth, 37 C, 1 M NaCl. The procedure, abridged: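 BY4742 cells without the chromosomal tRNA-Arg(CCU) gene carried a combinatorial variant library on a HIS3 centromeric plasmid, from two independent transformations. After 4 generations in SC-HIS at 30 °C, pools spent ~6.5 generations (~26.5 h) in SC-HIS 1M NaCl at 37 °C, giving three outputs per input, and 125 bp paired-end Illumina reads counted the variants. Fitness is the natural log of each genotype's generations over the wild type's, with generations taken as OD-scaled log2 output/input frequency weighted by inverse variance across replicates.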
For the variant AGUCCUUUGGCGUAAUGGUAACGCGUCUCCCUCCUAAGGAGACGAUUGCGGGUUCGAGUCCCGUACGGGUUG [G1A U2G G6U A43C C46U A69G A70U C71U], the “yeast fitness (ln)” value was -0.398.
As for AGUCCAUUGGCGUAAUGGUAACGCGUCUCCCUCCUAAGGAGAAGACUGCGGGUUCGAGUCCCGUAAGGAUCG [G1A U2G G6A C66A A70U], the “yeast fitness (ln)” value is -0.0697.
Next, AGUCCUUUGGCGUAAUGGUAACGCGUCUCCCUCCUAAGGAGACGAUUGCGGGUUCGAGUCCCGUACGGGAUG [G1A U2G G6U A43C C46U A69G C71U]: -0.393.
On to AGUCCUUUGGCGUAAUGGUAACGCGUCUCCCUCCUAAGGAGACGAUUGCGGGUUCGAGUCCCGUAUGGAUUG [G1A U2G G6U A43C C46U C66U A70U C71U], for which the “yeast fitness (ln)” value is -0.399.
As for AGUCCUUUGGCGUAAUGGUAACGCGUCUCCCUCCUAAGGAGACGAUUGCGGGUUCGAGUCCCGUACGGGGUG [G1A U2G G6U A43C C46U A69G A70G C71U], the figure is -0.345; as for AGUCCUUUGGCGUAAUGGUAACGCGUCUCCCUCCUAAGGAGACGAUUGCGGGUUCGAGUCCCGUAUGGAGUG [G1A U2G G6U A43C C46U C66U A70G C71U], -0.418.
As for AGUCCUUUGGCGUAAUGGUAACGCGUCUCCCUCCUAAGGAGACGACUGCGGGUUCGAGUCCCGUAUGGGAUG [G1A U2G G6U A43C C66U A69G C71U], the figure is -0.437.
As for AGUCCUUUGGCGUAAUGGUAACGCGUCUCCCUCCUAAGGAGACGACUGCGGGUUCGAGUCCCGUAAGGAGUG [G1A U2G G6U A43C C66A A70G C71U], the figure is -0.301.
As for AGUCCAUUGGCGUAAUGGUAACGCGUCUCCCUCCUAAGGAGAAGACUGCGGGUUCGAGUCCCGUAUGGGUUG [G1A U2G G6A C66U A69G A70U C71U], the “yeast fitness (ln)” value was -0.33.
Next, AGUCCUUUGGCGUAAUGGUAACGCGUCUCCCUCCUAAGGAGACGACUGCGGGUUCGAGUCCCGUACGGGGUG [G1A U2G G6U A43C A69G A70G C71U]: -0.439.
As for AGUCCUUUGGCGUAAUGGUAACGCGUCUCCCUCCUAAGGAGACGACUGCGGGUUCGAGUCCCGUAUGGGGCG [G1A U2G G6U A43C C66U A69G A70G], the figure is -0.371.
Next, AGUCCUUUGGCGUAAUGGUAACGCGUCUCCCUCCUAAGGAGACGACUGCGGGUUCGAGUCCCGUAUGGGUCG [G1A U2G G6U A43C C66U A69G A70U]: -0.255.
As for AGUCCUUUGGCGUAAUGGUAACGCGUCUCCCUCCUAAGGAGACGACUGCGGGUUCGAGUCCCGUACGGAACG [G1A U2G G6U A43C], the “yeast fitness (ln)” value was -0.257.
As for AGUCCUUUGGCGUAAUGGUAACGCGUCUCCCUCCUAAGGAGACGAUUGCGGGUUCGAGUCCCGUAUGGGAUG [G1A U2G G6U A43C C46U C66U A69G C71U], the figure is -0.393.
Next, AGUCCUUUGGCGUAAUGGUAACGCGUCUCCCUCCUAAGGAGACGAUUGCGGGUUCGAGUCCCGUAUGGAACG [G1A U2G G6U A43C C46U C66U]: -0.271; AGUCCUUUGGCGUAAUGGUAACGCGUCUCCCUCCUAAGGAGACGAUUGCGGGUUCGAGUCCCGUAAGGAACG [G1A U2G G6U A43C C46U C66A]: -0.364; AGUCCUUUGGCGUAAUGGUAACGCGUCUCCCUCCUAAGGAGACGAUUGCGGGUUCGAGUCCCGUAUGGGUUG [G1A U2G G6U A43C C46U C66U A69G A70U C71U]: -0.499.
Next, AGUCCUUUGGCGUAAUGGUAACGCGUCUCCCUCCUAAGGAGACGAUUGCGGGUUCGAGUCCCGUAUGGGGUG [G1A U2G G6U A43C C46U C66U A69G A70G C71U]: -0.371; AGUCCUUUGGCGUAAUGGUAACGCGUCUCCCUCCUAAGGAGACGACUGCGGGUUCGAGUCCCGUAAGGAAUG [G1A U2G G6U A43C C66A C71U]: -0.265.
For AGUCCAUUGGCGUAAUGGUAACGCGUCUCCCUCCUAAGGAGAAGACUGCGGGUUCGAGUCCCGUAUGGAGUG [G1A U2G G6A C66U A70G C71U], the “yeast fitness (ln)” value is -0.578.
With AGUCCUUUGGCGUAAUGGUAACGCGUCUCCCUCCUAAGGAGACGAUUGCGGGUUCGAGUCCCGUAAGGGUUG [G1A U2G G6U A43C C46U C66A A69G A70U C71U], the “yeast fitness (ln)” value is -0.314.
Take AGUCCUUUGGCGUAAUGGUAACGCGUCUCCCUCCUAAGGAGACGACUGCGGGUUCGAGUCCCGUAAGGAGCG [G1A U2G G6U A43C C66A A70G]: the “yeast fitness (ln)” value is -0.251.
As to AGUCCUUUGGCGUAAUGGUAACGCGUCUCCCUCCUAAGGAGACGACUGCGGGUUCGAGUCCCGUAAGGAUCG [G1A U2G G6U A43C C66A A70U], the “yeast fitness (ln)” value was -0.282.
As for AGUCCUUUGGCGUAAUGGUAACGCGUCUCCCUCCUAAGGAGACGAUUGCGGGUUCGAGUCCCGUACGGAUUG [G1A U2G G6U A43C C46U A70U C71U], the figure is -0.226; as for AGUCCUUUGGCGUAAUGGUAACGCGUCUCCCUCCUAAGGAGACGAUUGCGGGUUCGAGUCCCGUAUGGAAUG [G1A U2G G6U A43C C46U C66U C71U], -0.371; as for AGUCCAUUGGCGUAAUGGUAACGCGUCUCCCUCCUAAGGAGAAGACUGCGGGUUCGAGUCCCGUAUGGGGCG [G1A U2G G6A C66U A69G A70G], -0.282.
Next, AGUCCAUUGGCGUAAUGGUAACGCGUCUCCCUCCUAAGGAGAAGACUGCGGGUUCGAGUCCCGUAUGGGUCG [G1A U2G G6A C66U A69G A70U]: -0.334.
As for AGUCCUUUGGCGUAAUGGUAACGCGUCUCCCUCCUAAGGAGACGAUUGCGGGUUCGAGUCCCGUACGGAGUG [G1A U2G G6U A43C C46U A70G C71U], the figure is -0.338.
Regarding AGUCCAUUGGCGUAAUGGUAACGCGUCUCCCUCCUAAGGAGAAGACUGCGGGUUCGAGUCCCGUAUGGAAUG [G1A U2G G6A C66U C71U], the “yeast fitness (ln)” value was -0.146.
As for AGUCCUUUGGCGUAAUGGUAACGCGUCUCCCUCCUAAGGAGACGAUUGCGGGUUCGAGUCCCGUAUGGGUCG [G1A U2G G6U A43C C46U C66U A69G A70U], the figure is -0.299; as for AGUCCUUUGGCGUAAUGGUAACGCGUCUCCCUCCUAAGGAGACGAUUGCGGGUUCGAGUCCCGUAUGGGGCG [G1A U2G G6U A43C C46U C66U A69G A70G], -0.365.
Turning to AGUCCAUUGGCGUAAUGGUAACGCGUCUCCCUCCUAAGGAGAAGACUGCGGGUUCGAGUCCCGUAUGGAUCG [G1A U2G G6A C66U A70U], the “yeast fitness (ln)” value is -0.319.
As for AGUCCAUUGGCGUAAUGGUAACGCGUCUCCCUCCUAAGGAGAAGACUGCGGGUUCGAGUCCCGUAUGGAGCG [G1A U2G G6A C66U A70G], the figure is -0.142; as for AGUCCAUUGGCGUAAUGGUAACGCGUCUCCCUCCUAAGGAGAAGACUGCGGGUUCGAGUCCCGUAAGGGGUG [G1A U2G G6A C66A A69G A70G C71U], -0.257; as for AGUCCUUUGGCGUAAUGGUAACGCGUCUCCCUCCUAAGGAGACGACUGCGGGUUCGAGUCCCGUAUGGAUCG [G1A U2G G6U A43C C66U A70U], -0.284.
As for AGUCCUUUGGCGUAAUGGUAACGCGUCUCCCUCCUAAGGAGACGACUGCGGGUUCGAGUCCCGUAUGGAGCG [G1A U2G G6U A43C C66U A70G], the figure is -0.271; as for AGUCCUUUGGCGUAAUGGUAACGCGUCUCCCUCCUAAGGAGACGACUGCGGGUUCGAGUCCCGUAAGGAUUG [G1A U2G G6U A43C C66A A70U C71U], -0.387.
As for AGUCCAUUGGCGUAAUGGUAACGCGUCUCCCUCCUAAGGAGAAGAUUGCGGGUUCGAGUCCCGUAUGGAUCG [G1A U2G G6A C46U C66U A70U], the figure is -0.251.
